# In the EternaBench riboswitch data:
# Legend:
# MS2 coat protein [1] = assay: apparent Kd, MS2 coat protein; higher = weaker binding; RNA-MaP array; tryptophan 2.4 mM where present
# How it was run: (§1)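 Designs on Illumina sequencing-chip clusters, transcribed by stalled E. coli RNA polymerase, were exposed to SNAP-549-labelled MS2 coat protein in doubling steps from 0.7 or 1.5 nM up to 3 µM, without and then with constant ligand. The buffer held 100 mM Tris-HCl pH 7.5, 80 mM KCl, 4 mM MgCl2, BSA, DTT, yeast tRNA and Tween-20. Apparent Kd values are medians of filtered per-cluster binding-curve fits to green signal normalised to red-channel RNA signal and control-cluster median Fmax.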
# MS2 coat protein [2] = assay: apparent Kd, MS2 coat protein; higher = weaker binding; RNA-MaP array; theophylline 2 mM where present
# How it was run: as §1
# [3] = designed as: ON switch for tryptophan, no ligand
# [4] = ligand present: tryptophan, designed as: ON switch for tryptophan
# [5] = designed as: OFF switch for tryptophan, no ligand
# [6] = ligand present: tryptophan, designed as: OFF switch for tryptophan
# [7] = designed as: ON switch for theophylline, no ligand
# [8] = ligand present: theophylline, designed as: ON switch for theophylline
# [9] = designed as: OFF switch for theophylline, no ligand
# [10] = ligand present: theophylline, designed as: OFF switch for theophylline
sequence,measurement,setting,value
AAAUGUACGUCGGCCGCCACUGCGCUGAAGACAGUCACAUGAGGAUCACCCAUGUACGACAAGGGUAGGACCGGGAUGUGAGGGU,apparent Kd,MS2 coat protein [1]; [3],91.4 nM
same,apparent Kd,MS2 coat protein [1]; [4],44.7 nM
AACAUGAGGAUCACCCAUGUCCUCAUGAUUCGAGGACCGGUACGGCCGCCACUCGGUCCUCGCGAGGAGGAGUCAAAGACUCCAA,apparent Kd,MS2 coat protein [1]; [3],178 nM
same,apparent Kd,MS2 coat protein [1]; [4],393 nM
AAUAAACAUGAGGAUCACCCAUGUUGUUGACGAGGACCGGUACGGCCGCCACUCGACAUGAGGAUCACCCAUGUUGUCACAUGAG,apparent Kd,MS2 coat protein [1]; [3],180 nM
same,apparent Kd,MS2 coat protein [1]; [4],151 nM
AAUAAUAUCCUCAUGUGAGUCGUACCAUAACGAGGACCGGUACGGCCGCCACUCGAACAUGAGGAUCACCCAUGUAGGUAUGAUA,apparent Kd,MS2 coat protein [1]; [3],85.9 nM
same,apparent Kd,MS2 coat protein [1]; [4],200 nM
AAUCAUGAAAACAUGACAUGAGGAUCACUCCGAGGACCGGUACGGCCGCCACUCGCGAGGAGGCGGACAUGAGGAUCACCCAUGU,apparent Kd,MS2 coat protein [1]; [3],254 nM
same,apparent Kd,MS2 coat protein [1]; [4],66.3 nM
AAUGUAUGCCACAUGAGGAUCACCCAUGUGCGAGGACCGGUACGGCCGCCACUCGGUCGGUGGUUAAUGAAGAUAUACAAUAAUG,apparent Kd,MS2 coat protein [1]; [5],11.5 nM
same,apparent Kd,MS2 coat protein [1]; [6],15.5 nM
ACACAUGAGGAUCACCCAUGUUGAGGAACACGAGGACCGGUACGGCCGCCACUCGACACAUGAGGAUCACCCAUGUGAUCACCCA,apparent Kd,MS2 coat protein [1]; [3],141 nM
same,apparent Kd,MS2 coat protein [1]; [4],169 nM
ACAUGAGGAUCACCCAUGUUUGAUGUUCCUCGAGGACCGGUACGGCCGCCACUCGAACGAGUGGCGCGCGAGUGCGCACUCGCGC,apparent Kd,MS2 coat protein [1]; [3],12.2 nM
same,apparent Kd,MS2 coat protein [1]; [4],12.5 nM
ACCGCGGUAUCGGCCGCCACUUGUGGGUUAAAUCUGGUACAUGAGGAUCACCCAUGUGUCUCCUCGAGGACCGGGAUAGCGUGAC,apparent Kd,MS2 coat protein [1]; [3],158 nM
same,apparent Kd,MS2 coat protein [1]; [4],23.9 nM
AGAAUAUAGUCGGCCGCCACUCUACAAACAUGAGGAUCACCCAUGUUCACAUAGUGGAAACACAUGAGGACCGGGACAUAGGCAU,apparent Kd,MS2 coat protein [1]; [3],15.6 nM
same,apparent Kd,MS2 coat protein [1]; [4],14.2 nM
AUGACUCACAAAGAAGAUAAAAUGGGUGAACGAGGACCGGUACGGCCGCCACUCGGACAUGAGGAUCACCCAUGUCCAUGUGCAA,apparent Kd,MS2 coat protein [1]; [5],22.1 nM
same,apparent Kd,MS2 coat protein [1]; [6],28.8 nM
AUGCAUAGCACGGCCGCCACUCCAUGUAAACAUGAGGAUCACCCAUGUAAUUUGGAUGUUUUAUAGAGGACCGGGUGAAAUGCAA,apparent Kd,MS2 coat protein [1]; [5],8.88 nM
same,apparent Kd,MS2 coat protein [1]; [6],15.1 nM
AUGGAGACCUCGGCCGCCACUCUCCAUGAGGAUCUCCCAUGUAACAUGAGGAUCACCCAUGUACUGAGGACCGGGAGGUCCUUGA,apparent Kd,MS2 coat protein [1]; [3],9.9 nM
same,apparent Kd,MS2 coat protein [1]; [4],10.8 nM
AUGGAGACCUCGGCCGCCACUCUCCAUGAGGAUCUCCCAUGUAACAUGAGGAUCACCCAUGUGCUGAGGACCGGGAGGUCCUGAA,apparent Kd,MS2 coat protein [1]; [3],10.6 nM
same,apparent Kd,MS2 coat protein [1]; [4],12 nM
AUUCAUGGAAACAUGACAUACAUUACCGGUCGAGGACCGGUACGGCCGCCACUCGGUUGGUGGCACAUGAGGAUCACCCAUGUUA,apparent Kd,MS2 coat protein [1]; [3],26.8 nM
same,apparent Kd,MS2 coat protein [1]; [4],26.7 nM
CAAUAAGUACCGGUCCUCAGAUCCUCAUGACGAGGACCGGUACGGCCGCCACUCGAAACAUGAGGAUCACCCAUGUAAUAAUAAC,apparent Kd,MS2 coat protein [1]; [5],40.9 nM
same,apparent Kd,MS2 coat protein [1]; [6],30.5 nM
CCAUUGAUGACGGCCGCCACUGUCUACAUGAGGAUCACCCAUGUAUAGCAGGGUGGACCUAUGGACAGGACCGGGUCACUUGUCC,apparent Kd,MS2 coat protein [1]; [5],11 nM
same,apparent Kd,MS2 coat protein [1]; [6],12.3 nM
CCUAUGCAGUCGGCCGCCACUGAACAUGAGGAUCACCCAUGUAUAUAAAGAUCCUGAUAUAAUAACAGGACCGGGACUGUAUAGG,apparent Kd,MS2 coat protein [1]; [5],59.7 nM
same,apparent Kd,MS2 coat protein [1]; [6],157 nM
CUCUGAGUGAGCAAUCACUCAGAGGCGGAUACCAGCGAGGUCCAUCGCCCUUGGCAGCCGAACAUGAGGAUCACCCAUGUCGGUA,apparent Kd,MS2 coat protein [2]; [7],10.1 nM
same,apparent Kd,MS2 coat protein [2]; [8],16.6 nM
GAACAUGAGGAUCACCCAUGUAAAACAGAUACCAGUGAUAUAAUACACCCUUGGCAGCUGUAGCUGAAUAAUAAUUCCCUCAAGC,apparent Kd,MS2 coat protein [2]; [7],15.5 nM
same,apparent Kd,MS2 coat protein [2]; [8],18.4 nM
GAGGGUGGGUCUCUAAUCCGUUUGACGGAUACCAGCGAGAGAUAUCGCCCUUGGCAGCCGACGACAUGAGGAUCACCCAUGUAAA,apparent Kd,MS2 coat protein [2]; [9],15.6 nM
same,apparent Kd,MS2 coat protein [2]; [10],101 nM
GAUCCUCAUACGGAUACCAGCGAAUAACAUGAGGAUCACCCAUGUAAUAAAGAAAAUAAAUGCCCUUGGCAGCCGAAUAGAUAGU,apparent Kd,MS2 coat protein [2]; [7],166 nM
same,apparent Kd,MS2 coat protein [2]; [8],69.4 nM
GAUGAACUAUUUGAUACCAGACUACAUGAGGAUCACCCAUGUGUGUUUAUACUUCAGUCAGUCCCUUGGCAGCAAAUAGUUUAUC,apparent Kd,MS2 coat protein [2]; [9],147 nM
same,apparent Kd,MS2 coat protein [2]; [10],306 nM
GCACCAGGUACGGAUACCAGCUGCCAUAGUUACAUGAGGAUCACCCAUGUGAUCUAUUGUAGCCCUUGGCAGCUGUACCUGGUGC,apparent Kd,MS2 coat protein [2]; [7],104 nM
same,apparent Kd,MS2 coat protein [2]; [8],92.4 nM
GCUGUAAGUGCAGAUACCAGCGUGUUAUAUUUCUAAUGACAUGAGGAUCACCCAUGUAAAUGCCCUUGGCAGCUGCACUUACAGC,apparent Kd,MS2 coat protein [2]; [7],16.1 nM
same,apparent Kd,MS2 coat protein [2]; [8],16.9 nM
GGGCCUGUAAGCAGACCCACAGCGGGUGAUACCAGCAAUAAAACUUGCCCUUGGCAGCACACAGCUACAUGAGGAUCACCCAUGU,apparent Kd,MS2 coat protein [2]; [7],43.2 nM
same,apparent Kd,MS2 coat protein [2]; [8],83.2 nM
